Data set [1] has as its system Human immunodeficiency virus 1. The data set is described as follows: Antiviral activity against HIV1 NL4-3 infected in human MT4 cells assessed as p24 antigen level at 10 uM after 4 days by ELISA. The data set is classed as functional, organism-based. (In general: In an ELISA, binding on a coated surface is turned into a signal by an enzyme label.)
The subject of data set [2] is Human immunodeficiency virus 1. The data set is described as follows: Antiviral activity against HIV1 infected in human TZM-bl cells assessed as reduction of viral entry after 48 hrs by luciferase reporter gene assay. The data set is classed as functional, organism-based. A digest of the protocol:
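Single-round infection of TZM-bl cells (HeLa clone expressing CD4/CCR5 with HIV-1 LTR-driven firefly luciferase) with HIV-1 at 200 TCID50 mixed with test samples. After 48 h, medium was replaced with Bright-Glo reagent and luminescence read. IC50 is the concentration giving 50% RLU reduction versus virus-control wells after background subtraction.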
(In a reporter assay the amount or activity of a reporter protein is the signal.)

For data set [3], the system named is Human immunodeficiency virus 1. The data set is described as follows: Antiviral activity against HIV1 infected in human TZM-bl cells assessed as reduction of viral […] after 48 hrs by luciferase reporter gene assay. The data set is classed as functional, organism-based. A digest of the protocol:
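Single-round infection of TZM-bl cells (HeLa clone expressing CD4 and CCR5, HIV-1 LTR-driven firefly luciferase) with HIV-1 at 200 TCID50 mixed with samples. Luminescence read after 48 h. IC50 is the concentration giving 50% lower RLU than virus control wells, after subtracting background RLU.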

Data set [4] is described as follows: Therapeutic index, ratio of CC50 for human MT4 cells to IC50 for HIV-1 NL4-3. The data set is classed as cell-based. The conditions noted are these: read-out: Ratio CC50/IC50. A digest of the protocol: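 TI calculated as CC50 (mock-infected MT-4 growth, 2 days) divided by IC50 (HIV-1 NL4-3 replication in MT-4 cells, p24 ELISA at day 4).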
The subject of data set [5] is Human immunodeficiency virus 1. Kind of data set: Antiviral activity against HIV1 NL4-3 infected in human MT4 cells assessed as p24 antigen level after 4 days by ELISA. The data set is classed as functional, organism-based. The conditions noted are these: Human immunodeficiency virus 1, NL4-3, MT4, 96 h. In a few lines:
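MT-4 cells infected with HIV-1 NL4-3 variants at MOI 0.01; supernatants harvested day 4 post-infection for p24 antigen capture ELISA. IC50 is the concentration inhibiting replication by 50%; values are averages of at least three separate experiments.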

A further data set deals with MT4. The data set is described as follows: Cytotoxicity against human MT4 cells after 2 days. Type of data set: cell-based. To be noted: mt4, 48 h.

Activity calls are given as the source filed them. The calls are words filed in the database; no cut-off is given here. Some results are limits rather than exact numbers.

In the case of `C=C(C)[C@@H]1CC[C@]2(C(=O)OCCCCCC(=O)OCC)CC[C@]3(C)[C@H](CC[C@@H]4[C@@]5(C)CC[C@H](O)C(C)(C)[C@@H]5CC[C@]43C)[C@@H]12`, the result in data set [1] and in data set [2] was inactive.

Regarding `C=C(C)[C@@H]1CC[C@]2(C(=O)OCCC)CC[C@]3(C)[C@H](CC[C@@H]4[C@@]5(C)CC[C@H](O)C(C)(C)[C@@H]5CC[C@]43C)[C@@H]12`, the result in data set [1] and in data set [2] was inactive. Further, the result in data set [3] was Active.

For the compound `C=C(C)[C@@H]1CC[C@]2(C(=O)OCOC)CC[C@]3(C)[C@H](CC[C@@H]4[C@@]5(C)CC[C@H](OC(=O)CC(C)(C)C(=O)O)C(C)(C)[C@@H]5CC[C@]43C)[C@@H]12`, the result in data set [2] was inactive. In addition, the selectivity ratio in data set [4] came to 70.9. Also, the IC50 in data set [5] is 170 nM. This compound came in with a CC50 in the data set with MT4 of 12400 nM.

On to `C=C(C)[C@@H]1CC[C@]2(C(=O)ON3C(=O)CCC3=O)CC[C@]3(C)[C@H](CC[C@@H]4[C@@]5(C)CC[C@H](OC(=O)CC(C)(C)C(=O)O)C(C)(C)[C@@H]5CC[C@]43C)[C@@H]12`, for which the result in data set [2] was inactive. Besides, in data set [4], the selectivity ratio amounted to 86.2. For the same compound, in data set [5], the IC50 turned out to be 130 nM. The same compound gave a CC50 in the data set with MT4 of 11000 nM.

Regarding `C=C(C)[C@@H]1CC[C@]2(C(=O)O)CC[C@]3(C)[C@H](CC[C@@H]4[C@@]5(C)CC[C@H](O)C(C)(C)[C@@H]5CC[C@]43C)[C@@H]12`, the outcome in data set [2] was Active.

Turning to `C=C(C)[C@@H]1CC[C@]2(C(=O)OCOCCOC)CC[C@]3(C)[C@H](CC[C@@H]4[C@@]5(C)CC[C@H](OCOCCOC)C(C)(C)[C@@H]5CC[C@]43C)[C@@H]12`, the outcome in data set [1] and in data set [2] was inactive.

As for `C=C(C)[C@@H]1CC[C@]2(C(=O)OCc3cn([C@H]4C[C@H](n5cc(C)c(=O)[nH]c5=O)O[C@@H]4CO)nn3)CC[C@]3(C)[C@H](CC[C@@H]4[C@@]5(C)CC[C@H](OC(=O)CC(C)(C)C(=O)O)C(C)(C)[C@@H]5CC[C@]43C)[C@@H]12`, the outcome in data set [2] was inactive. Moreover, in data set [4], the selectivity ratio was 101. Further, the IC50 in data set [5] worked out at 100 nM. This compound returned a CC50 in the data set with MT4 of 11000 nM.

Consider `C=C(C)[C@@H]1CC[C@]2(C(=O)N3CCC(CCCC(=O)NCCCN4CCOCC4)CC3)CC[C@]3(C)[C@H](CC[C@@H]4[C@@]5(C)CC[C@H](O)C(C)(C)[C@@H]5CC[C@]43C)[C@@H]12`, for which the outcome in data set [1] and in data set [2] was inactive.

In the case of `C#CCOC(=O)[C@]12CC[C@@H](C(=C)C)[C@@H]1[C@H]1CC[C@@H]3[C@@]4(C)CC[C@H](O)C(C)(C)[C@@H]4CC[C@@]3(C)[C@]1(C)CC2`, the result in data set [1] and in data set [2] was inactive.

As for `C=C(C)[C@@H]1CC[C@]2(C(=O)N3CCN(CCCC(=O)O)CC3)CC[C@]3(C)[C@H](CC[C@@H]4[C@@]5(C)CC[C@H](O)C(C)(C)[C@@H]5CC[C@]43C)[C@@H]12`, the result in data set [1] and in data set [2] was inactive.

As for `C=C(C)[C@@H]1CC[C@]2(C(=O)OCCCCCCCC)CC[C@]3(C)[C@H](CC[C@@H]4[C@@]5(C)CC[C@H](O)C(C)(C)[C@@H]5CC[C@]43C)[C@@H]12`, the result in data set [1] and in data set [2] was inactive.

Take `C=C(C)[C@@H]1CC[C@]2(C(=O)OCOC)CC[C@]3(C)[C@H](CC[C@@H]4[C@@]5(C)CC[C@H](OCOC)C(C)(C)[C@@H]5CC[C@]43C)[C@@H]12`: the outcome in data set [1] and in data set [2] was inactive.

Consider `C=C(C)[C@@H]1CC[C@]2(C(=O)N3CCC(CCCC(=O)NC)CC3)CC[C@]3(C)[C@H](CC[C@@H]4[C@@]5(C)CC[C@H](OC(=O)CC(C)(C)C(=O)O)C(C)(C)[C@@H]5CC[C@]43C)[C@@H]12`, for which, in data set [2], the outcome was inactive. The selectivity ratio in data set [4] is more than 55.5. Moreover, the IC50 in data set [5] worked out at 240 nM. The compound also yielded a CC50 in the data set on MT4 of more than 13300 nM.

Regarding `C=C(C)[C@@H]1CC[C@]2(C(=O)N3CCC(CCCC(=O)NCCN4CCOCC4)CC3)CC[C@]3(C)[C@H](CC[C@@H]4[C@@]5(C)CC[C@H](O)C(C)(C)[C@@H]5CC[C@]43C)[C@@H]12`, the outcome in data set [1] and in data set [2] was inactive.

For the compound `C=C(C)[C@@H]1CC[C@]2(C(=O)OCCCCCC)CC[C@]3(C)[C@H](CC[C@@H]4[C@@]5(C)CC[C@H](O)C(C)(C)[C@@H]5CC[C@]43C)[C@@H]12`, the outcome in data set [1] and in data set [2] was inactive. For the same compound, the result in data set [3] was Active.

As for `C=C(C)[C@@H]1CC[C@]2(C(=O)OCCOCCOCCOCCOC(=O)CC(C)(C)C(=O)O)CC[C@]3(C)[C@H](CC[C@@H]4[C@@]5(C)CC[C@H](OC(=O)CC(C)(C)C(=O)O)C(C)(C)[C@@H]5CC[C@]43C)[C@@H]12`, the result in data set [2] was inactive. The selectivity ratio in data set [4] was 111. Besides, in data set [5], the IC50 was determined as 79 nM. Moreover, in the data set on MT4, the midpoint of cytotoxicity, the CC50, lay at 8900 nM.

For `C=C(C)[C@@H]1CC[C@]2(C(=O)N3CCC(CCCC(=O)N4CCOCC4)CC3)CC[C@]3(C)[C@H](CC[C@@H]4[C@@]5(C)CC[C@H](O)C(C)(C)[C@@H]5CC[C@]43C)[C@@H]12`, the result in data set [1] and in data set [2] was inactive.

Regarding `C=C(C)[C@@H]1CC[C@]2(C(=O)ON3C(=O)CCC3=O)CC[C@]3(C)[C@H](CC[C@@H]4[C@@]5(C)CC[C@H](O)C(C)(C)[C@@H]5CC[C@]43C)[C@@H]12`, the result in data set [1] and in data set [2] was inactive.

In the case of `C=C(C)[C@@H]1CC[C@]2(C(=O)N3CCN(CCCCC(=O)O)CC3)CC[C@]3(C)[C@H](CC[C@@H]4[C@@]5(C)CC[C@H](O)C(C)(C)[C@@H]5CC[C@]43C)[C@@H]12`, the result in data set [1] and in data set [2] was inactive.

As for `C=C(C)[C@@H]1CC[C@]2(C(=O)O)CC[C@]3(C)[C@H](CC[C@@H]4[C@@]5(C)CC[C@H](OCOC)C(C)(C)[C@@H]5CC[C@]43C)[C@@H]12`, the outcome in data set [1] and in data set [2] was inactive.

For `C=C(C)[C@@H]1CC[C@]2(C(=O)OCCCc3ccccc3)CC[C@]3(C)[C@H](CC[C@@H]4[C@@]5(C)CC[C@H](O)C(C)(C)[C@@H]5CC[C@]43C)[C@@H]12`, the result in data set [1] and in data set [2] was inactive.

In the case of `C=C(C)[C@@H]1CC[C@]2(C(=O)OCOCCOC)CC[C@]3(C)[C@H](CC[C@@H]4[C@@]5(C)CC[C@H](O)C(C)(C)[C@@H]5CC[C@]43C)[C@@H]12`, the result in data set [1] and in data set [2] was inactive.

As to `C#CCOC(=O)[C@]12CC[C@@H](C(=C)C)[C@@H]1[C@H]1CC[C@@H]3[C@@]4(C)CC[C@H](OC(=O)CC(C)(C)C(=O)O)C(C)(C)[C@@H]4CC[C@@]3(C)[C@]1(C)CC2`, the outcome in data set [2] was inactive. Also, in data set [4], the selectivity ratio was found to be 226. The IC50 in data set [5] was 67 nM. This compound also came in with a half-maximal cytotoxic concentration (CC50) with MT4 of 15300 nM.

On to `C=C(C)[C@@H]1CC[C@]2(C(=O)N3CCC(CCCC(=O)NC)CC3)CC[C@]3(C)[C@H](CC[C@@H]4[C@@]5(C)CC[C@H](O)C(C)(C)[C@@H]5CC[C@]43C)[C@@H]12`, for which the outcome in data set [1] and in data set [2] was inactive.

For `C=C(C)[C@@H]1CC[C@]2(C(=O)OCOC)CC[C@]3(C)[C@H](CC[C@@H]4[C@@]5(C)CC[C@H](O)C(C)(C)[C@@H]5CC[C@]43C)[C@@H]12`, the result in data set [1] and in data set [2] was inactive.

In the case of `C=C(C)[C@@H]1CC[C@]2(C(=O)O)CC[C@]3(C)[C@H](CC[C@@H]4[C@@]5(C)CC[C@H](OCOCCOC)C(C)(C)[C@@H]5CC[C@]43C)[C@@H]12`, the result in data set [1] and in data set [2] was inactive.

With `C=C(C)[C@@H]1CC[C@]2(C(=O)OCCOCCOCCOCCO)CC[C@]3(C)[C@H](CC[C@@H]4[C@@]5(C)CC[C@H](O)C(C)(C)[C@@H]5CC[C@]43C)[C@@H]12`, the result in data set [1] and in data set [2] was inactive.

Regarding `C=C(C)[C@@H]1CC[C@]2(C(=O)N3CCC(CCCC(=O)N4CCOCC4)CC3)CC[C@]3(C)[C@H](CC[C@@H]4[C@@]5(C)CC[C@H](OC(=O)CC(C)(C)C(=O)O)C(C)(C)[C@@H]5CC[C@]43C)[C@@H]12`, the result in data set [2] was inactive. In data set [4], the selectivity ratio amounted to 156. In addition, the IC50 in data set [5] was found to be 70 nM. The CC50 in the data set on MT4 is 10900 nM.

Consider `C=C(C)[C@@H]1CC[C@]2(C(=O)OCCCCCCCC)CC[C@]3(C)[C@H](CC[C@@H]4[C@@]5(C)CC[C@H](OC(=O)CC(C)(C)C(=O)O)C(C)(C)[C@@H]5CC[C@]43C)[C@@H]12`, for which the result in data set [1] and in data set [2] was inactive.

Broadly, the IC50 is the midpoint of a concentration-inhibition curve. One may read the CC50 as the concentration at which the toxic effect on the cells reaches its halfway point.
